18 molecules from ChEMBL document CHEMBL1144244, “Synthesis and biological activity of enantiomeric pairs of 5-[(E)-cycloalk-2-enylidenemethyl]thiolactomycin congeners” (Bioorg Med Chem Lett, 2008) can be followed below.

Converted amounts (≈) assume the structure as drawn.

One experiment deals with Staphylococcus aureus. In words: Antibacterial activity against Staphylococcus aureus Smith by agar dilution method. The class given is functional. The method, boiled down: (§1)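 MICs determined by agar dilution following CLSI guideline M7-A6 (2003).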
On the technique in general: In agar dilution the substance is mixed into plates at graded concentrations.

Another experiment deals with Moraxella catarrhalis. In words: Antibacterial activity against Moraxella catarrhalis ATCC 25238 by agar dilution method. The class given is functional. In a few lines:
as §1

Another experiment has as its system Haemophilus influenzae. The experiment is described as follows: Antibacterial activity against Haemophilus influenzae IID983 by agar dilution method. The class given is functional. The method, boiled down:
as §1

Experiment [1] is described as follows: Inhibition of fatty acid synthase type 1 in human HepG2 cells assessed as [1-14C]acetate incorporation into cellular fatty acid. In kind it is cell-based.

For `CC1=C(O)[C@@](C)(/C=C2/C=CCCC2)SC1=O`, the MIC against Staphylococcus aureus, against Moraxella catarrhalis and in the experiment on Haemophilus influenzae was over 64 µg/mL throughout. Also, in experiment [1], the IC50 (commonly the concentration that gives 50% inhibition) was over 0.08 µg/mL.
`C=C/C(C)=C/[C@]1(C)SC(=O)C=C1O`: the MIC against Staphylococcus aureus and against Moraxella catarrhalis was over 128 µg/mL throughout. For the same molecule, the IC50 in experiment [1] was found to be 0.019 µg/mL (≈ 0.0968 µM).
On to `C=C/C(C)=C/[C@@]1(C)SC(=O)C(C)=C1O` [THIOLACTOMYCIN], for which the MIC is 128 µg/mL (≈ 609 µM) with Staphylococcus aureus, 0.25 µg/mL (≈ 1.19 µM) in the experiment on Moraxella catarrhalis and 2 µg/mL (≈ 9.51 µM) in the experiment with Haemophilus influenzae. Also, the IC50 in experiment [1] is over 0.08 µg/mL.
Regarding `CC1=C(O)[C@](C)(/C=C2/C=CCCC2)SC1=O`, the MIC in the experiment on Staphylococcus aureus, with Moraxella catarrhalis and in the experiment with Haemophilus influenzae was over 64 µg/mL throughout. In addition, in experiment [1], the IC50 was over 0.08 µg/mL.
Turning to `CC1=C(O)[C@](C)(/C=C2/C=CCCCC2)SC1=O`, the MIC against Staphylococcus aureus, against Moraxella catarrhalis and in the experiment on Haemophilus influenzae was over 64 µg/mL throughout. For the same molecule, the IC50 in experiment [1] was 0.0149 µg/mL (≈ 0.0595 µM).
Regarding `C[C@@]1(/C=C2/C=CCCC2)SC(=O)C=C1O`, the MIC in the experiment with Staphylococcus aureus, against Moraxella catarrhalis and in the experiment with Haemophilus influenzae was over 64 µg/mL throughout. The IC50 in experiment [1] was 0.0189 µg/mL (≈ 0.085 µM).
As for `C[C@]1(/C=C2/C=CCCCC2)SC(=O)C=C1O`, the MIC in the experiment on Staphylococcus aureus, in the experiment on Moraxella catarrhalis and in the experiment with Haemophilus influenzae was over 64 µg/mL in each case. Further, in experiment [1], the IC50 stood at 0.0133 µg/mL (≈ 0.0563 µM).
For `C=C/C(C)=C/[C@]1(C)SC(=O)C(C)=C1O`, the MIC with Staphylococcus aureus and against Moraxella catarrhalis was over 128 µg/mL in each case. Further, the IC50 in experiment [1] came out at 0.0437 µg/mL (≈ 0.208 µM).
`O=C(O)c1cn(C2CC2)c2cc(N3CCNCC3)c(F)cc2c1=O` [CIPROFLOXACIN]: the MIC in the experiment on Staphylococcus aureus was 0.063 µg/mL (≈ 0.19 µM); against Moraxella catarrhalis, 0.031 µg/mL (≈ 0.0936 µM); against Haemophilus influenzae it was 0.008 µg/mL (≈ 0.0241 µM).
`CC1=C(O)[C@](C)(/C=C2/C=C\CCCCC2)SC1=O`: the MIC against Staphylococcus aureus is over 128 µg/mL; against Moraxella catarrhalis it was 64 µg/mL (≈ 242 µM); in the experiment with Haemophilus influenzae, over 128 µg/mL. Further, the IC50 in experiment [1] was found to be 0.0116 µg/mL (≈ 0.0439 µM).
Consider `C=C1C(=O)OC(CCCCCCCC)C1C(=O)O` (stereo unspecified), for which the IC50 in experiment [1] is 0.0074 µg/mL (≈ 0.0291 µM).
Consider `C[C@@]1(/C=C2/C=C\CCCCC2)SC(=O)C=C1O`, for which the MIC was over 128 µg/mL with Staphylococcus aureus, 64 µg/mL (≈ 256 µM) in the experiment on Moraxella catarrhalis and over 128 µg/mL in the experiment on Haemophilus influenzae. In addition, in experiment [1], the IC50 turned out to be 0.0246 µg/mL (≈ 0.0983 µM).
With `CC1=C(O)[C@@](C)(/C=C2/C=CCCCC2)SC1=O`, the MIC against Staphylococcus aureus, with Moraxella catarrhalis and against Haemophilus influenzae was over 64 µg/mL throughout. Also, the IC50 in experiment [1] was 0.0254 µg/mL (≈ 0.101 µM).
For the molecule `C[C@]1(/C=C2/C=C\CCCCC2)SC(=O)C=C1O`, the MIC in the experiment with Staphylococcus aureus is over 128 µg/mL; against Moraxella catarrhalis it was 128 µg/mL (≈ 511 µM); with Haemophilus influenzae, over 128 µg/mL. Moreover, the IC50 in experiment [1] stood at 0.0195 µg/mL (≈ 0.0779 µM).
On to `C[C@@]1(/C=C2/C=CCCCC2)SC(=O)C=C1O`, for which the MIC against Staphylococcus aureus, in the experiment with Moraxella catarrhalis and in the experiment on Haemophilus influenzae was over 64 µg/mL each time. In addition, the IC50 in experiment [1] worked out at 0.0226 µg/mL (≈ 0.0956 µM).
`CC1=C(O)[C@@](C)(/C=C2/C=C\CCCCC2)SC1=O`: the MIC is over 128 µg/mL with Staphylococcus aureus, 64 µg/mL (≈ 242 µM) in the experiment with Moraxella catarrhalis and over 128 µg/mL in the experiment on Haemophilus influenzae. Moreover, in experiment [1], the IC50 came out at 0.0418 µg/mL (≈ 0.158 µM).
For the molecule `C=C/C(C)=C/[C@@]1(C)SC(=O)C=C1O`, the MIC in the experiment with Staphylococcus aureus is over 128 µg/mL; against Moraxella catarrhalis, 16 µg/mL (≈ 81.5 µM); in the experiment with Haemophilus influenzae it was 32 µg/mL (≈ 163 µM). Also, the IC50 in experiment [1] is over 0.08 µg/mL.
The corresponding values for `C[C@]1(/C=C2/C=CCCC2)SC(=O)C=C1O` are over 64 µg/mL, over 64 µg/mL, over 64 µg/mL and 0.057 µg/mL (≈ 0.256 µM).
